{"source": "paper PMC9710334", "about": "(BMJ Open Gastroenterology, 2022)", "key": {"[1]": {"system": "patients with advanced primary biliary cholangitis", "assay": "Phase 1 trial: adverse events graded by CTCAE v4.0, safety and tolerability", "format": "in vivo, human", "summary_of_the_method": "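Seven advanced PBC patients (stage III or higher) received OP-724 iv at 280 (n=6) or 380 (n=1) mg/m2 over 4 hours, twice weekly for 12 cycles, after a single dose given 7 days before cycle 1. AEs and laboratory results were recorded throughout and graded by CTCAE v4.0. The primary endpoint was SAEs where drug causality could not be excluded.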"}, "[2]": {"system": "patients with advanced PBC", "assay": "Liver stiffness", "format": "in vivo, human", "summary_of_the_method": "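Patients aged 20–74 years with PBC and Scheuer stage III or higher fibrosis on screening biopsy received iv OP-724 at 280 or 380 mg/m2 over 4 hours, twice weekly for 12 cycles. Liver stiffness was measured by FibroScan, and the Child-Pugh score, MELD score and Enhanced Liver Fibrosis score were determined. Prespecified change was from baseline to 12 weeks. Analysis was descriptive, mean±SD, with no statistical testing.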"}, "liver fibrosis models": {"system": "liver fibrosis models", "conditions": "cited from earlier work"}, "[3]": {"conditions": "before and after administration"}, "[4]": {"conditions": "patient P101-07, 12 weeks, baseline 5"}, "[5]": {"conditions": "patient P101-08, 12 weeks, baseline 6"}}, "note": "“Also recorded” adds a separate entry of the source.", "data": [{"smiles": "C[C@H]1[C@H]2N(C(=O)CN(C)N2C(=O)NCc2ccccc2)[C@@H](Cc2ccc(OP(=O)(O)O)cc2)C(=O)N1Cc1cccc2cccnc12", "note": "[OP-724]", "values": [{"measurement": "Fever, Grade 2, patients n (%)", "setting": "[1]; 380 mg/m^2/4 hours (n=1)", "result": 0}, {"measurement": "Fever, Grades 3–5, patients n (%)", "setting": "[1]; 380 mg/m^2/4 hours (n=1)", "result": 0}, {"measurement": "Haemorrhage, Grade 1, patients n (%)", "setting": "[1]; 380 mg/m^2/4 hours (n=1)", "result": 0}, {"measurement": "Haemorrhage, Grade 2, patients n (%)", "setting": "[1]; 380 mg/m^2/4 hours (n=1)", "result": 0}, {"measurement": "Haemorrhage, Grades 3–5, patients n (%)", "setting": "[1]; 380 mg/m^2/4 hours (n=1)", "result": 0}, {"measurement": "Hepatic function abnormal, Grade 1, patients n (%)", "setting": "[1]; 380 mg/m^2/4 hours (n=1)", "result": 0}, {"measurement": "Hepatic function abnormal, Grades 3–5, patients n (%)", "setting": "[1]; 380 mg/m^2/4 hours (n=1)", "result": 0}, {"measurement": "Infusion site extravasation, Grade 1, patients n (%)", "setting": "[1]; 380 mg/m^2/4 hours (n=1)", "result": 0}, {"measurement": "Infusion site extravasation, Grade 2, patients n (%)", "setting": "[1]; 380 mg/m^2/4 hours (n=1)", "result": 0}, {"measurement": "Infusion site extravasation, Grades 3–5, patients n (%)", "setting": "[1]; 380 mg/m^2/4 hours (n=1)", "result": 0}, {"measurement": "Nasopharyngitis, Grade 2, patients n (%)", "setting": "[1]; 380 mg/m^2/4 hours (n=1)", "result": 0}, {"measurement": "Nasopharyngitis, Grades 3–5, patients n (%)", "setting": "[1]; 380 mg/m^2/4 hours (n=1)", "result": 0}, {"measurement": "Nausea, Grade 1, patients n (%)", "setting": "[1]; 380 mg/m^2/4 hours (n=1)", "result": 0}, {"measurement": "Nausea, Grade 2, patients n (%)", "setting": "[1]; 380 mg/m^2/4 hours (n=1)", "result": 0}, {"measurement": "Nausea, Grades 3–5, patients n (%)", "setting": "[1]; 380 mg/m^2/4 hours (n=1)", "result": 0}, {"measurement": "Open angle glaucoma, Grade 1, patients n (%)", "setting": "[1]; 380 mg/m^2/4 hours (n=1)", "result": 0}, {"measurement": "Open angle glaucoma, Grade 2, patients n (%)", "setting": "[1]; 380 mg/m^2/4 hours (n=1)", "result": 0}, {"measurement": "Open angle glaucoma, Grades 3–5, patients n (%)", "setting": "[1]; 380 mg/m^2/4 hours (n=1)", "result": 0}, {"measurement": "Renal impairment, Grade 1, patients n (%)", "setting": "[1]; 380 mg/m^2/4 hours (n=1)", "result": 0}, {"measurement": "Renal impairment, Grade 2, patients n (%)", "setting": "[1]; 380 mg/m^2/4 hours (n=1)", "result": 0}, {"measurement": "Renal impairment, Grades 3–5, patients n (%)", "setting": "[1]; 380 mg/m^2/4 hours (n=1)", "result": 0}, {"measurement": "Tooth fracture, Grade 1, patients n (%)", "setting": "[1]; 380 mg/m^2/4 hours (n=1)", "result": 0}, {"measurement": "Tooth fracture, Grade 2, patients n (%)", "setting": "[1]; 380 mg/m^2/4 hours (n=1)", "result": 0}, {"measurement": "Tooth fracture, Grades 3–5, patients n (%)", "setting": "[1]; 380 mg/m^2/4 hours (n=1)", "result": 0}, {"measurement": "Vomiting, Grade 1, patients n (%)", "setting": "[1]; 380 mg/m^2/4 hours (n=1)", "result": 0}, {"measurement": "Vomiting, Grade 2, patients n (%)", "setting": "[1]; 380 mg/m^2/4 hours (n=1)", "result": 0}, {"measurement": "Vomiting, Grades 3–5, patients n (%)", "setting": "[1]; 380 mg/m^2/4 hours (n=1)", "result": 0}, {"measurement": "incidence of SAEs (primary endpoint)", "setting": "[1]; all patients (0/7), 280 or 380 mg/m^2/4 hours iv two times weekly, 12 weeks", "result": 0, "unit": "%"}, {"measurement": "patients who developed general/systemic disorder and administration site status", "setting": "[1]; all patients (3/7)", "result": 42.9, "unit": "%"}, {"measurement": "patients who developed hepatobiliary system disorder", "setting": "[1]; all patients (3/7)", "result": 42.9, "unit": "%"}, {"measurement": "patients who developed gastrointestinal disorder", "setting": "[1]; all patients (4/7)", "result": 57.1, "unit": "%"}, {"measurement": "occurrence rate of side effects", "setting": "[1]; all patients (6/7)", "result": 85.7, "unit": "%"}, {"measurement": "occurrence rate of AEs", "setting": "[1]; all patients (7/7)", "result": 100, "unit": "%"}, {"measurement": "abdominal discomfort (most common AEs)", "setting": "[1]; all seven patients", "result": 29, "unit": "%"}, {"measurement": "abnormal hepatic function (most common AEs)", "setting": "[1]; all seven patients", "result": 43, "unit": "%"}, {"measurement": "recommended dosage", "setting": "[1]; iv infusion two times weekly for 12 weeks, patients with advanced PBC", "result": 280, "unit": "mg/m^2/4 hours"}, {"measurement": "emetogenicity", "setting": "[1]; managed with standard-of-care antiemetics", "result": "mildly or moderately emetogenic"}, {"measurement": "grade of drug-induced liver injury leading to withdrawal", "setting": "[1]; one patient in the 380 mg/m^2/4 hours cohort", "result": "grade 2"}, {"measurement": "serious adverse events (in words)", "setting": "[1]; seven patients, 280 or 380 mg/m^2/4 hours iv two times weekly, 12 weeks", "result": "did not occur; also recorded: no SAE was observed"}, {"measurement": "deaths related to drug administration", "setting": "[1]; seven patients, administration period", "result": "no deaths related to drug administration were observed"}, {"measurement": "fragility fractures", "setting": "[1]; this study", "result": "no fragility fractures were recorded"}, {"measurement": "change in mean CP score", "setting": "[2]; 12 weeks after administration", "result": "no changes"}, {"measurement": "change in mean MELD score", "setting": "[2]; 12 weeks after administration", "result": "no changes"}, {"measurement": "change in Enhanced Liver Fibrosis score", "setting": "[2]; [3]", "result": "no significant change"}, {"measurement": "change in liver stiffness by FibroScan", "setting": "[2]; [3]", "result": "no significant change"}, {"measurement": "ELF score", "setting": "[2]; patient P101-01, 12 weeks, baseline 1.2", "result": 0.9}, {"measurement": "Child-Pugh score", "setting": "[2]; patient P101-01, 12 weeks, baseline 6", "result": 7}, {"measurement": "FibroScan", "setting": "[2]; patient P101-01, 12 weeks, baseline 9.1", "result": 8.9, "unit": "kPa"}, {"measurement": "MELD score", "setting": "[2]; patient P101-01, 12 weeks, baseline 15", "result": 15}, {"measurement": "ELF score", "setting": "[2]; patient P101-02, 12 weeks, baseline 0.78", "result": 0.24}, {"measurement": "MELD score", "setting": "[2]; patient P101-02, 12 weeks, baseline 2", "result": 2}, {"measurement": "Child-Pugh score", "setting": "[2]; patient P101-02, 12 weeks, baseline 6", "result": 6}, {"measurement": "FibroScan", "setting": "[2]; patient P101-02, 12 weeks, baseline 40.3", "result": 33.8, "unit": "kPa"}, {"measurement": "ELF score", "setting": "[2]; patient P101-04, 12 weeks, baseline 2.46", "result": 3.16}, {"measurement": "MELD score", "setting": "[2]; patient P101-04, 12 weeks, baseline 6", "result": 8}, {"measurement": "Child-Pugh score", "setting": "[2]; patient P101-04, 12 weeks, baseline 7", "result": 7}, {"measurement": "FibroScan", "setting": "[2]; patient P101-04, 12 weeks, baseline 26.3", "result": 23.6, "unit": "kPa"}, {"measurement": "Child-Pugh score", "setting": "[2]; [4]", "result": 5}, {"measurement": "MELD score", "setting": "[2]; [4]", "result": 5}, {"measurement": "FibroScan", "setting": "[2]; patient P101-07, 12 weeks, baseline 11.6", "result": 9.2, "unit": "kPa"}, {"measurement": "ELF score", "setting": "[2]; patient P101-07, 12 weeks, baseline −0.1", "result": "−0.07"}, {"measurement": "ELF score", "setting": "[2]; patient P101-08, 12 weeks, baseline 0.96", "result": 1.48}, {"measurement": "Child-Pugh score", "setting": "[2]; [5]", "result": 6}, {"measurement": "MELD score", "setting": "[2]; [5]", "result": 6}, {"measurement": "FibroScan", "setting": "[2]; patient P101-08, 12 weeks, baseline 22.3", "result": 36.3, "unit": "kPa"}, {"measurement": "antifibrotic effect", "setting": "liver fibrosis models", "result": "exerts antifibrotic effects"}]}]}
